Experimental data reported in ChEMBL document CHEMBL1126775, “A pharmacological, crystallographic, and quantum chemical study of new inotropic agents” (J Med Chem, 1993).
“And” between values parts separate entries of the source, which are not always exact repeats. Identical values can stand only once.

Legend:
[1] = Logarithm of the sum of contributions of each atom to the total lipophilicity of the molecule; assay type: physicochemical; details: octanol/water
[2] = species on record: Cavia porcellus; assay: Inotropic effect in electrically driven left atrium from reserpine-treated guinea pig at the concentration of 10 e-4 M; assay type: functional, Cardiac atrium
How it was run: (§1)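 Atria from reserpine-pretreated guinea pigs (2 mg/kg ip, 48 and 24 h), tyramine-unresponsive only. Left atrium loaded 0.5 g, paced at 1.5 Hz with 3-ms square pulses at 10–20% above threshold. Equilibrated 90 min. Agents added cumulatively, 5 min per concentration. Isometric developed tension expressed as % increase over control.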

[3] = species on record: Cavia porcellus; assay: Inotropic effect in electrically driven left atrium from reserpine-treated guinea pig at the concentration of 10 e-5 M; assay type: functional, Cardiac atrium; how it was run: as §1
[4] = species on record: Cavia porcellus; assay: Inotropic effect in electrically driven left atrium from reserpine-treated guinea pig at the concentration of 2 x 10 e-3 M; assay type: functional, Cardiac atrium; how it was run: as §1
[5] = species on record: Cavia porcellus; assay: Inotropic effect in electrically driven left atrium from reserpine-treated guinea pig at the concentration of 5 x 10 e-4 M; assay type: functional, Cardiac atrium; how it was run: as §1
[6] = species on record: Cavia porcellus; assay: Inotropic effect in electrically driven left atrium from reserpine-treated guinea pig at the concentration of 5 x 10 e-5 M; assay type: functional, Cardiac atrium; how it was run: as §1
[7] = species on record: Cavia porcellus; assay: Inotropic effect in electrically driven left atrium from reserpine-treated guinea pig without 8-phenyl theophylline at the concentration of 10 e-4 M; assay type: functional, Cardiac atrium
How it was run: (§2)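 Paced left atrium from reserpine-pretreated, tyramine-unresponsive guinea pigs (0.5 g load, 1.5 Hz, 3-ms pulses). Cumulative additions of agent, 5 min each, with no 8-phenyltheophylline present. Developed tension as % increase over control. Mean ± SEM of six assays from six experiments; Student's t test against the 8-phenyltheophylline-treated preparations.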

[8] = species on record: Cavia porcellus; assay: Inotropic effect in electrically driven left atrium from reserpine-treated guinea pig without 8-phenyl theophylline at the concentration of 10 e-5 M; assay type: functional, Cardiac atrium; how it was run: as §2
[9] = species on record: Cavia porcellus; assay: Inotropic effect in electrically driven left atrium from reserpine-treated guinea pig without 8-phenyl theophylline at the concentration of 5 x 10 e-4 M; assay type: functional, Cardiac atrium; how it was run: as §2
[10] = species on record: Cavia porcellus; assay: Inotropic effect in electrically driven left atrium from reserpine-treated guinea pig without 8-phenyl theophylline at the concentration of 5 x 10 e-5 M; assay type: functional, Cardiac atrium; how it was run: as §2
[11] = species on record: Cavia porcellus; assay: Inotropic response in electrically driven left atrium from reserpine-treated guinea pig without ADA at the concentration of 5 x 10 e-5 M; assay type: functional, Cardiac atrium
How it was run: (§3)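 Control arm: electrically driven left atrium (1.5 Hz, 3-ms pulses, 0.5 g load) from guinea pigs given reserpine 2 mg/kg ip at 48 and 24 h, tyramine-unresponsive; no adenosine deaminase. Cumulative additions after 90 min equilibration, 5 min per concentration. Isometric developed tension, % over control; six assays from six experiments.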

[12] = species on record: Cavia porcellus; assay: Inotropic response in electrically driven left atrium from reserpine-treated guinea pig with ADA (2 units/ml) at the concentration of 10 e-3 M; assay type: functional, Cardiac atrium
How it was run: (§4)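 Reserpinized guinea pigs (2 mg/kg ip, 48 and 24 h before death), tyramine-unresponsive atria. Electrically driven left atrium (1.5 Hz, 3-ms pulses, 0.5 g load) preincubated 20 min with adenosine deaminase after 90 min equilibration. Agents added cumulatively, 5 min per concentration. Developed tension recorded isometrically, % increase over control or % inhibition; six assays from six experiments, Student's t test.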

[13] = species on record: Cavia porcellus; assay: Inotropic response in electrically driven left atrium from reserpine-treated guinea pig with ADA (2 units/ml) at the concentration of 10 e-4 M; assay type: functional, Cardiac atrium; how it was run: as §4
[14] = species on record: Cavia porcellus; assay: Inotropic response in electrically driven left atrium from reserpine-treated guinea pig without VER at the concentration of 2 x 10 e-3 M; assay type: functional, Cardiac atrium
How it was run: (§5)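 Control arm without verapamil: left atrium from reserpinized guinea pigs (2 mg/kg ip, 48 and 24 h before), tyramine-unresponsive, paced at 1.5 Hz (3-ms pulses). Agents added cumulatively after 90 min equilibration, recorded 5 min each. Isometric developed tension as % increase over control; seven assays from seven experiments.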

[15] = species on record: Cavia porcellus; assay: Inotropic response in electrically driven left atrium from reserpine-treated guinea pig without VER at the concentration of 5 x 10 e-4 M; assay type: functional, Cardiac atrium; how it was run: as §5
[16] = species on record: Cavia porcellus; assay: Inotropic response in electrically driven left atrium from reserpine-treated guinea pig with ADA (2 units/ml) at the concentration of 2 x 10 e-3 M; assay type: functional, Cardiac atrium; how it was run: as §4
[17] = species on record: Cavia porcellus; assay: Inotropic response in electrically driven left atrium from reserpine-treated guinea pig with ADA (2 units/ml) at the concentration of 5 x 10 e-4 M; assay type: functional, Cardiac atrium; how it was run: as §4
[18] = species on record: Cavia porcellus; assay: Inotropic response in electrically driven left atrium from reserpine-treated guinea pig with VER (10 e-7) at the concentration of 10 e-3 M; assay type: functional, Cardiac atrium
How it was run: (§6)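 Left atrium from reserpine-treated guinea pigs (2 mg/kg ip, 48 and 24 h prior; tyramine 2 μg/mL check), paced at 1.5 Hz with 3-ms pulses. Verapamil 0.1 μM added 10 min before cumulative agent additions (5 min each), after 90 min equilibration. Isometric developed tension as % increase over control; seven assays from seven experiments.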

[19] = species on record: Cavia porcellus; assay: Inotropic response in electrically driven left atrium from reserpine-treated guinea pig with VER (10 e-7) at the concentration of 10 e-4 M; assay type: functional, Cardiac atrium; how it was run: as §6
[20] = species on record: Cavia porcellus; assay: Inotropic response in electrically driven left atrium from reserpine-treated guinea pig with VER (10 e-7) at the concentration of 2 x 10 e-3 M; assay type: functional, Cardiac atrium; how it was run: as §6
[21] = species on record: Cavia porcellus; assay: Inotropic response in electrically driven left atrium from reserpine-treated guinea pig with VER (10 e-7) at the concentration of 5 x 10 e-4 M; assay type: functional, Cardiac atrium; how it was run: as §6
[22] = species on record: Cavia porcellus; assay: Inotropic response in electrically driven left atrium from reserpine-treated guinea pig with VER (10 e-7) at the concentration of 5 x10 e-5 M; assay type: functional, Cardiac atrium; how it was run: as §6
[23] = species on record: Cavia porcellus; assay: Inotropic response in electrically driven left atrium from reserpine-treated guinea pig without ADA at the concentration of 10 e-3 M; assay type: functional, Cardiac atrium; how it was run: as §3
[24] = species on record: Cavia porcellus; assay: Inotropic response in electrically driven left atrium from reserpine-treated guinea pig without ADA at the concentration of 10 e-4 M; assay type: functional, Cardiac atrium; how it was run: as §3
[25] = species on record: Cavia porcellus; assay: Inotropic response in electrically driven left atrium from reserpine-treated guinea pig without ADA at the concentration of 10 e-5 M; assay type: functional, Cardiac atrium; how it was run: as §3
[26] = species on record: Cavia porcellus; assay: Inotropic response in electrically driven left atrium from reserpine-treated guinea pig without ADA at the concentration of 2 x 10 e-3 M; assay type: functional, Cardiac atrium; how it was run: as §3
[27] = species on record: Cavia porcellus; assay: Effect on contractile force of spontaneously beating atria from reserpine treated guinea pigs at the concentration of 10 e-3 M; assay type: functional
[28] = species on record: Cavia porcellus; assay: Effect on contractile force of spontaneously beating atria from reserpine treated guinea pigs at the concentration of 10 e-4 M; assay type: functional
[29] = species on record: Cavia porcellus; assay: Effect on contractile force of spontaneously beating atria from reserpine treated guinea pigs at the concentration of 10 e-5 M; assay type: functional
[30] = species on record: Cavia porcellus; assay: Effect on contractile force of spontaneously beating atria from reserpine treated guinea pigs at the concentration of 2 x 10 e-3 M; assay type: functional
[31] = species on record: Cavia porcellus; assay: Effect on contractile force of spontaneously beating atria from reserpine treated guinea pigs at the concentration of 5x 10 e-4 M; assay type: functional
[32] = species on record: Cavia porcellus; assay: Effect on contractile force of spontaneously beating atria from reserpine treated guinea pigs at the concentration of 5x 10 e-5 M; assay type: functional
[33] = species on record: Cavia porcellus; assay: Effect on frequency rate of spontaneously beating atria from reserpine treated guinea pigs at the concentration of 10 e-4 M; assay type: functional
[34] = species on record: Cavia porcellus; assay: Effect on frequency rate of spontaneously beating atria from reserpine treated guinea pigs at the concentration of 10 e-5 M; assay type: functional
[35] = species on record: Cavia porcellus; assay: Effect on frequency rate of spontaneously beating atria from reserpine treated guinea pigs at the concentration of 2 x 10 e-3 M; assay type: functional
[36] = species on record: Cavia porcellus; assay: Inotropic response in electrically driven left atrium from reserpine-treated guinea pig with VER (10 e-7) at the concentration of 10 e-5 M; assay type: functional, Cardiac atrium; how it was run: as §6

CC1CC(=O)c2ccc(O)nc2C1 (configuration not stated)
logP [1]: 0.45
Increase [2]: 26.62%
Increase [3]: 6.31%
Increase [4]: 93.66%
Increase [5]: 37.23%
Increase [6]: 19.17%
Increase [7]: 24.77%
Increase [8]: 4.64%
Increase [9]: 38.88%
Increase [10]: 18.83%
Increase [11]: 25%
Increase [12]: 20.63%
Increase [13]: 9.12%
Increase [14]: 75.51%
Increase [15]: 31.4%
Increase [16]: 39.98%
Increase [17]: 14.35%
Increase [18]: 23.78%
Increase [19]: 2.43%
Increase [20]: 43.8%
Increase [21]: 14.7%
Increase [22]: 2.45%
Increase [23]: 46.19%
Increase [24]: 27.6%
Increase [25]: 15.78%
Increase [26]: 67.12%
Increase [27]: 46.09%
Increase [28]: 28.89%
Increase [29]: 4.28%
Increase [30]: 80.98%
Increase [31]: 39.48%
Increase [32]: 18.88%
Increase [33]: 3.29%
Increase [34]: 2.63% and 3.21%
Increase [35]: 26.44%
Increase [36]: -0.32%

CC(=O)c1cc(C#N)c(O)nc1C
logP [1]: -0.1
Increase [2]: 38.06%
Increase [3]: 12.64%
Increase [4]: 67.13%
Increase [5]: 48.67%
Increase [6]: 25.17%
Increase [7]: 28.87%
Increase [8]: 12.62%
Increase [9]: 48.18%
Increase [10]: 17.81%
Increase [11]: 13.32%
Increase [12]: 37.93%
Increase [13]: 10.08%
Increase [14]: 94.47%
Increase [15]: 62.96%
Increase [16]: 80.21%
Increase [17]: 20.37%
Increase [18]: 66.4%
Increase [19]: 28.47%
Increase [20]: 88.84%
Increase [21]: 55.47%
Increase [22]: 19.5%
Increase [23]: 42.05%
Increase [24]: 12.61%
Increase [25]: 5.26%
Increase [26]: 84.6%
Increase [27]: 65.35%
Increase [28]: 35.57%
Increase [29]: 13.9%
Increase [30]: 64.11%
Increase [31]: 57.22%
Increase [32]: 27.64%
Increase [33]: 6.62%
Increase [34]: 0.23% and 1.35%
Increase [35]: 22.98%
Increase [36]: 12.63%
